1 compound from ChEMBL document CHEMBL1649157, “Intracellular activity of antibiotics against Staphylococcus aureus in a mouse peritonitis model” (Antimicrob Agents Chemother, 2009) can be followed below.

As a reminder, the Cmax is the highest concentration seen after dosing. Broadly, the half-life is the time needed for the level to fall by half in the phase considered. A lower half-life goes with rapid decline.

Data set [1] concerns Staphylococcus aureus. The experiment in a line: Antibacterial activity against Staphylococcus aureus E19977 infected in NMRI mouse assessed as log reduction in intracellular bacterial cfu in peritoneum at 200 mg/kg, sc administered as single dose 2 hrs after infection measured between 4 to 19 hrs. It is filed as functional, organism-based. Details: dose 200 mg/kg. In outline: (§1)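 NMRI mice were infected i.p. and given one or three doses (every 8 h), starting 2 h post-inoculation, at 200 mg/kg or 60 mg/kg, four mice per group. Peritoneal washes were sampled over 19 h of treatment. Total, extracellular and intracellular CFU/ml (lysostaphin separation) were compared with the pretreatment level; mean ± range, n = 2. Untreated controls were sampled only at 6 h of infection.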

Data set [2] deals with Staphylococcus aureus. The experiment in a line: Antibacterial activity against Staphylococcus aureus E19977 infected in NMRI mouse assessed as log reduction in bacterial cfu in peritoneum at 60 mg/kg, sc administered as single dose 2 hrs after infection measured within 4 hrs. The format is functional. Conditions: route subcutaneous. In outline: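 Female NMRI mice were infected i.p. with S. aureus E19977 (10^7.7 CFU/ml, 0.5 ml, 5% mucin). They were treated 2 h post-inoculation with a single 60 mg/kg dose and sampled after 4 h of treatment. Peritoneal-wash CFU were plated on blood agar. Δlog10 CFU/ml was calculated against vehicle-treated controls with the same infection duration.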

In data set [3] the test system is Staphylococcus aureus. The experiment in a line: Bactericidal activity against Staphylococcus aureus E19977 assessed as log reduction in cfu at 2 mg/liter after 12 hrs by time-kill study. It is filed as functional. In outline: (§2)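 Clinical bacteremia isolate (penicillin-resistant, methicillin-susceptible). Exponential-phase bacteria were placed in an in vitro kinetic model that simulates drug elimination without changing the inoculum. The starting drug level matched the human free peak serum concentration after a single dose, with simulated human elimination half-life. Samples were taken at 0, 2, 4, 6, 8, 12 and 24 h, with growth controls in each run.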

The subject of data set [4] is Staphylococcus aureus. The data set is described as follows: Bactericidal activity against Staphylococcus aureus E19977 assessed as log reduction in cfu at 2 mg/liter upto 24 hrs by time-kill study. It is filed as functional. In outline:
as §2

Data set [5] relates to Staphylococcus aureus. The experiment in a line: Bactericidal activity against Staphylococcus aureus E19977 assessed as log reduction in cfu at 9 mg/liter after 24 hrs by time-kill study. It is filed as functional, organism-based. In outline:
(§3)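 In vitro kinetic model simulating antibiotic elimination without inoculum change. Exponential-phase E19977 was added at a final 10^6.3 CFU/ml. Starting drug concentration matched the human free peak, with the human half-life simulated. Samples were plated on 5% blood agar at 0, 2, 4, 6, 8, 12 and 24 h, with growth controls in each run. Results are shown as mean and range, n = 2.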

The subject of data set [6] is Staphylococcus aureus. The experiment in a line: Bactericidal activity against Staphylococcus aureus E19977 assessed as log reduction in cfu at 2 mg/liter after 24 hrs by time-kill study. It is filed as functional, organism-based. In outline: as §3
In data set [7] the test system is Staphylococcus aureus. The data set is described as follows: Bactericidal activity against Staphylococcus aureus E19977 assessed as log reduction in cfu at 0.5 mg/liter after 24 hrs by time-kill study. The format is functional, organism-based. In outline:
as §3

Data set [8] deals with Staphylococcus aureus. The experiment in a line: Antibacterial activity against Staphylococcus aureus E19977 infected in NMRI mouse assessed as log reduction in bacterial cfu in peritoneum at 200 mg/kg, sc administered 2 hrs after infection measured after 4 hrs. The arrangement: dose 200 mg/kg. It is filed as functional, organism-based. In outline: (§4)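 Dose–response in i.p.-infected NMRI mice (mucin adjuvant). Single doses of 200, 60, 30, 20 or 10 mg/kg were given 2 h after inoculation, with 4–16 mice per group. Peritoneal wash was sampled 4 h later and split by lysostaphin/centrifugation into total, extra- and intracellular counts, then expressed as Δlog10 CFU/ml against log dose. Vehicle controls were plotted as 0.3 mg/kg. Hill fit (variable slope); static dose interpolated.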

Data set [9] concerns Staphylococcus aureus. The experiment in a line: Antibacterial activity against Staphylococcus aureus E19977 infected in NMRI mouse assessed as log reduction in intracellular bacterial cfu in peritoneum at 200 mg/kg, sc administered 2 hrs after infection measured after 4 hrs. The arrangement: dose 200 mg/kg. It is filed as functional, organism-based. In outline: as §4
Data set [10] has as its system Staphylococcus aureus. The experiment in a line: Antibacterial activity against Staphylococcus aureus E19977 infected in NMRI mouse assessed as log reduction in extracellular bacterial cfu in peritoneum at 200 mg/kg, sc administered 2 hrs after infection measured after 4 hrs. The format is functional, organism-based. The arrangement: dose 200 mg/kg. In outline: as §4

Data set [11] has as its system Staphylococcus aureus. The data set is described as follows: Antibacterial activity against Staphylococcus aureus E19977 infected in NMRI mouse assessed as log reduction in bacterial cfu in peritoneum at 60 mg/kg, sc administered as single dose 1 hr after infection measured after 4 hrs. Details: dose 60 mg/kg. It is filed as functional, organism-based. In outline: (§5)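 NMRI mice were infected i.p. with S. aureus E19977 in 5% mucin. A single dose (60 mg/kg or 10 mg/kg) was given 1, 2 or 3 h after inoculation, four mice per group. Peritoneal wash was sampled after 4 h of treatment and separated into total, extracellular and intracellular counts by lysostaphin/centrifugation. Δlog10 CFU/ml was calculated against vehicle-treated mice infected for the same time (5, 6 or 7 h).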

Data set [12] relates to Staphylococcus aureus. The data set is described as follows: Antibacterial activity against Staphylococcus aureus E19977 infected in NMRI mouse assessed as log reduction in bacterial cfu in peritoneum at 60 mg/kg, sc administered as single dose 2 hrs after infection measured after 4 hrs. The format is functional, organism-based. The arrangement: dose 60 mg/kg. In outline:
as §5

Data set [13] has as its system Staphylococcus aureus. The experiment in a line: Antibacterial activity against Staphylococcus aureus E19977 infected in NMRI mouse assessed as log reduction in intracellular bacterial cfu in peritoneum at 60 mg/kg, sc administered as single dose 1 hr after infection measured after 4 hrs. It is filed as functional, organism-based. Details: dose 60 mg/kg. In outline: as §5

For data set [14], the system named is Staphylococcus aureus. The experiment in a line: Antibacterial activity against Staphylococcus aureus E19977 infected in NMRI mouse assessed as log reduction in intracellular bacterial cfu in peritoneum at 60 mg/kg, sc administered as single dose 2 hrs after infection measured after 4 hrs. The format is functional, organism-based. The arrangement: dose 60 mg/kg. In outline: as §5

Data set [15] concerns Staphylococcus aureus. The data set is described as follows: Antibacterial activity against Staphylococcus aureus E19977 infected in NMRI mouse assessed as log reduction in extracellular bacterial cfu in peritoneum at 60 mg/kg, sc administered as single dose 3 hrs after infection measured after 4 hrs. It is filed as functional, organism-based. Details: dose 60 mg/kg. In outline: as §5

The test system of data set [16] is Staphylococcus aureus. The data set is described as follows: Antibacterial activity against Staphylococcus aureus E19977 infected in NMRI mouse assessed as log reduction in bacterial cfu in peritoneum at 10 to 200 mg/kg, sc administered 2 hrs after infection measured after 4 hrs. It is filed as functional, organism-based. In outline:
as §4

The test system of data set [17] is Staphylococcus aureus. The data set is described as follows: Antibacterial activity against Staphylococcus aureus E19977 infected in NMRI mouse assessed as log reduction in intracellular bacterial cfu in peritoneum at 10 to 200 mg/kg, sc administered 2 hrs after infection measured after 4 hrs. The format is functional, organism-based. In outline: as §4
For data set [18], the system named is Staphylococcus aureus. The data set is described as follows: Antibacterial activity against Staphylococcus aureus E19977 infected in NMRI mouse assessed as log reduction in bacterial cfu in peritoneum at 200 mg/kg, sc administered 2 hrs after infection evry 8 hrs as three-dose regimen measured after 19 hrs. The format is functional. Conditions: route subcutaneous. In outline:
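Female outbred NMRI mice (25 to 30 g) were infected i.p. with 0.5 ml of 10^7.7 CFU/ml S. aureus E19977 in 5% (wt/vol) mucin. The first dose was given 2 h after inoculation, either once or as three doses every 8 h, with four mice per group. Mice were euthanized 19 h after treatment onset and washed peritoneally with 2.0 ml saline. Total CFU were counted by duplicate spotting of 10-fold dilutions on 5% blood agar.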

Data set [19] has as its system Staphylococcus aureus. The experiment in a line: Antibacterial activity against Staphylococcus aureus E19977 infected in NMRI mouse assessed as log reduction in intracellular bacterial cfu in peritoneum at 200 mg/kg, sc administered 2 hrs after infection evry 8 hrs as three-dose regimen measured after 19 hrs. The arrangement: dose 200 mg/kg. The format is functional, organism-based. In outline:
as §1

The nature of data set [20]: Cmax in human at 1000 mg, po. It is filed as ADME, organism-based. Details: dose 1000 mg, route oral. The following applies: in vivo.
The subject of a further data set is Serum. The experiment in a line: Protein binding in human serum at 1000 mg, po. It is filed as ADME, organism-based. Conditions: in vivo.
Data set [21] in a line: Half life in human at 1000 mg, po. Conditions: in vivo. The format is ADME, organism-based.

Calls of active or inactive are those of the source. Bounds are passed on as bounds.

As to `Cc1onc(-c2c(Cl)cccc2Cl)c1C(=O)N[C@@H]1C(=O)N2[C@@H]1SC(C)(C)[C@@H]2C(=O)O` [DICLOXACILLIN], the result in the data set on Staphylococcus aureus [1], with Staphylococcus aureus [5], in the data set on Staphylococcus aureus [6], in the data set on Staphylococcus aureus [7], in the data set on Staphylococcus aureus [9] and in the data set on Staphylococcus aureus [12] was inactive. In addition, the outcome in the data set on Staphylococcus aureus [15] and in the data set on Staphylococcus aureus [19] was inactive. The FC in the data set on Staphylococcus aureus [2] was less than 1; in the data set on Staphylococcus aureus [3], 2; in the data set on Staphylococcus aureus [4] it was 2; in the data set on Staphylococcus aureus [18], 2. Also, the result in the data set with Staphylococcus aureus [8], in the data set on Staphylococcus aureus [10], in the data set on Staphylococcus aureus [11], in the data set on Staphylococcus aureus [13] and with Staphylococcus aureus [14] was Active. Moreover, the Activity result in the data set on Staphylococcus aureus [16] is “Dose-dependent effect”; in the data set with Staphylococcus aureus [17], “Dose-dependent effect”; in the data set with Serum it was 95%. In data set [20], this compound gave a Cmax of 30000 ng/mL. Further, the half-life in data set [21] was 1 h.
